{"source": "paper PMC4697833", "about": "(Bioorganic & medicinal chemistry, 2015)", "key": {"[1]": {"test_system": "NCI/ADR-RES (ovarian cancer; adriamycin-resistant)", "conditions": "read-out: IC50 NCI/ADR-RES, previously reported; cited from earlier work"}, "[2]": {"test_system": "CD34+CD38− BM cells", "experiment": "Flow cytometry viability of CD34+CD38− bone marrow cells", "format": "cell-based, human", "in_short": "(§1)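 Cells were plated at 1 × 10⁶ cells/mL with test compound (25 µM) or doxorubicin (0.5 µM) for 12 h (final DMSO 0.03%). Staining was CD34/CD38, then Annexin V/7-AAD, with over 5 × 10⁴ events. Viability is the unstained fraction, mean ± S.D. of n ≥ 3; unpaired t-tests.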"}, "[3]": {"test_system": "CD34+CD38− TEX cells", "experiment": "Flow cytometry viability of CD34+CD38− TEX cells", "format": "cell-based", "conditions": "Homo sapiens, 12 h", "in_short": "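TEX cells at 1 × 10⁶ cells/mL were dosed for 12 h at 37 °C, 20% O₂, 5% CO₂ (final DMSO 0.03% v/v). Test compound was given at 25, 15 or 2.5 µM; the doxorubicin reference at 2.5, 0.5 or 0.05 µM. Cells were stained for CD34/CD38 (10 min, 4 °C), then Annexin V-FITC/7-AAD (10 min, RT, dark). Over 5 × 10⁴ events were collected. Viable cells were double-negative. Values are mean ± S.D. of 3–5 biological replicates; unpaired t-test versus untreated.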"}, "[4]": {"test_system": "total bone marrow cell population", "experiment": "Flow cytometry viability of total bone marrow cells", "format": "cell-based, human", "in_short": "as §1"}, "[5]": {"test_system": "TEX cells", "experiment": "Methylcellulose clonal growth assay with TEX cells", "format": "cell-based, human", "conditions": "11 d growth on methylcellulose", "in_short": "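TEX cells were suspended in methylcellulose medium with penicillin (100 I.U./mL) and streptomycin (100 µg/mL) at a final 1.2 × 10⁴ cells/mL, i.e. 6,000 cells/well. Test compound, diluted in TEX medium, or DMSO (0.05%, control) was added. Cells were plated as technical triplicates and grown 11 d at 37 °C, 5% CO₂. Two people counted colonies independently at 10X. Values are the mean of 3 biological replicates ± S.D., with unpaired t-tests against DMSO.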"}, "[6]": {"test_system": "murine AML cell line B117H (cytarabine-resistant)", "experiment": "Murine cytotoxicity assay, B117H", "format": "cell-based", "conditions": "read-out: Growth inhibitory activity (IC50) B117H", "in_short": "(§2)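 Murine AML lines were used: B117P and B140P from BXH-2 mice, which develop leukemia from an endogenous murine leukemia virus, and their counterparts B117H and B140H. Cells per well were 25,000 (B117P), 28,000 (B117H), 36,000 (B140P) and 44,000 (B140H) in 96-well format. IC50 values are mean ± S.D. from biological triplicate.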"}, "[7]": {"test_system": "NCI/ADR-RES (ovarian cancer; adriamycin-resistant)", "experiment": "Alamar blue cytotoxicity assay, NCI/ADR-RES", "format": "cell-based, human", "conditions": "read-out: Growth inhibitory activity (IC50) NCI/ADR-RES; mean ± S.D.", "in_short": "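Adherent NCI/ADR-RES cells were seeded at 5,000 cells/well 24 h prior to compound treatment and kept at 37 °C, 5% CO₂. Growth was measured by Alamar blue. IC50 values are mean ± S.D. over n ≥ 3 biological replicates.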"}, "[8]": {"test_system": "murine AML cell line B140P", "experiment": "Murine cytotoxicity assay, B140P", "format": "cell-based", "conditions": "read-out: Growth inhibitory activity (IC50) B140P", "in_short": "as §2"}, "[9]": {"test_system": "TEX cells", "experiment": "Intracellular ROS induction", "format": "cell-based, human", "conditions": "30 min", "in_short": "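TEX cells were seeded at 5 × 10⁵ cells/mL and incubated overnight at 37 °C, 5% CO₂. They were then exposed to test compound at 25 or 100 µM, with H₂O₂ 100 µM as positive control. CellROX Green (5 µM final) was added at once, followed by 30 min at 37 °C. Cells were washed twice in FACS buffer and 5 × 10⁴ events recorded. Median fluorescence was normalized to untreated control. Runs were in quadruplicate (H₂O₂ triplicate); mean ± S.D.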"}, "[10]": {"test_system": "murine AML cell line B117P", "experiment": "Murine cytotoxicity assay, B117P", "format": "cell-based", "conditions": "read-out: Growth inhibitory activity (IC50) B117P", "in_short": "as §2"}, "[11]": {"test_system": "MCF-7 (breast adenocarcinoma)", "experiment": "Alamar blue cytotoxicity assay, MCF-7", "format": "cell-based, human", "in_short": "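MCF-7 cells were grown in MEM with 10% FBS, bovine insulin 0.01 mg/mL, penicillin and streptomycin at 37 °C in 5% CO₂. They were detached with trypsin-EDTA or TrypLE and seeded at 5,000 cells/well 24 h before dosing. Readout was Alamar blue reduction. IC50 is mean ± S.D. from n ≥ 3 biological replicates.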"}, "[12]": {"test_system": "CCRF-CEM (acute lymphoblastic leukemia)", "experiment": "Alamar blue cytotoxicity assay, CCRF-CEM", "format": "cell-based, human", "conditions": "read-out: Growth inhibitory activity (IC50) CCRF-CEM", "in_short": "(§3)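 Suspension cells (CCRF-CEM; TEX in IMDM with L-glutamine, 15% FBS, SCF 20 ng/mL, IL-3 2 ng/mL, penicillin/streptomycin) were seeded at 10,000 cells/well 24 h before compound addition. Cultures were kept at 37 °C in humidified 5% CO₂. Viability was read with Alamar blue. IC50 is mean ± S.D. of n ≥ 3 biological replicates.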"}, "[13]": {"test_system": "HL-60 (acute promyelocytic leukemia)", "experiment": "Alamar blue cytotoxicity assay, HL-60", "format": "cell-based, human", "conditions": "read-out: Growth inhibitory activity (IC50) HL-60; mean ± S.D."}, "[14]": {"test_system": "U-87 MG (glioblastoma multiforme)", "experiment": "Alamar blue cytotoxicity assay, U-87 MG", "format": "cell-based, human", "conditions": "read-out: Growth inhibitory activity (IC50) U-87 MG; mean ± S.D."}, "[15]": {"test_system": "murine AML cell line B140H (cytarabine-resistant)", "experiment": "Murine cytotoxicity assay, B140H", "format": "cell-based", "conditions": "read-out: Growth inhibitory activity (IC50) B140H", "in_short": "as §2"}, "[16]": {"test_system": "DU-145 (prostate cancer)", "experiment": "Alamar blue cytotoxicity assay, DU-145", "format": "cell-based, human", "conditions": "read-out: Growth inhibitory activity (IC50) DU-145; mean ± S.D."}, "[17]": {"test_system": "GBM6 (glioblastoma multiforme)", "experiment": "Alamar blue cytotoxicity assay, GBM6", "format": "cell-based, human", "conditions": "read-out: Growth inhibitory activity (IC50) GBM6; mean ± S.D."}, "[18]": {"test_system": "TEX cells", "experiment": "Alamar blue cytotoxicity assay, TEX", "format": "cell-based, human", "conditions": "read-out: Growth inhibitory activity (IC50) TEX", "in_short": "as §3"}, "[19]": {"experiment": "Measured LogD7.4", "format": "physicochemical", "conditions": "pH 7.4", "in_short": "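LogD at pH 7.4 was determined experimentally by liquid-liquid distribution chromatography, run by a contract analytical lab. Each value is the average of two measurements. The assay's measurable range is 1–5 log units.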"}, "[20]": {"conditions": "mice, oral dosing 40 mg/kg; cited from earlier work"}, "[21]": {"test_system": "total BM", "conditions": "cited from earlier work"}, "[22]": {"conditions": "mouse plasma; cited from earlier work"}, "[23]": {"test_system": "CD34+CD38− BM cells", "conditions": "5 µM for 18 hrs; cited from earlier work"}}, "note": "Read-outs that look alike come from different tables or passages of the source.", "data": [{"smiles": "COc1cccc2c1C(=O)c1c(O)c3c(c(O)c1C2=O)C[C@@](O)(C(=O)CO)C[C@@H]3O[C@H]1C[C@H](N)[C@H](O)[C@H](C)O1", "note": "[DOX, Doxorubicin]", "values": [{"measurement": "IC50", "setting": "[1]", "value": "> 500", "unit": "µM"}, {"measurement": "reduction in the primitive CD34+CD38− BM population viability", "setting": "[2]; 0.5 µM, 12 hr", "value": 85, "unit": "%"}, {"measurement": "viability at 0.5 µM", "setting": "[3]; read-out: viability of CD34+CD38− TEX cells", "value": 6, "unit": "%"}, {"measurement": "reduction in total BM viability", "setting": "[4]; 0.5 µM, 12 hr", "value": 56, "unit": "%"}, {"measurement": "Colonies (mean number ± S.D.)", "setting": "[5]; 0.1 µM", "value": "0.7 ± 1.3"}]}, {"smiles": "C=C1C(=O)O[C@@H]2[C@H]3O[C@]3(C)CC/C=C(\\CO)CC[C@@H]12", "note": "[MelB, Melampomagnolide B]", "values": [{"measurement": "IC50", "setting": "[6]; mean ± S.D.", "value": "2.5 ± 1", "unit": "µM"}, {"measurement": "IC50", "setting": "[7]", "value": "15 ± 4.9", "unit": "µM"}, {"measurement": "IC50", "setting": "[8]; mean ± S.D.", "value": "2.9 ± 1", "unit": "µM"}, {"measurement": "induction of intracellular ROS (MFI normalized to untreated control)", "setting": "[9]; 25 µM", "value": "No observable induction of ROS"}, {"measurement": "induction of intracellular ROS (MFI normalized to untreated control)", "setting": "[9]; 100 µM", "value": "No observable induction of ROS"}, {"measurement": "IC50", "setting": "[10]; mean ± S.D.", "value": "2.1 ± 0.8", "unit": "µM"}, {"measurement": "reduction in total BM viability", "setting": "[4]; 25 µM, 12 h", "value": "22–26%"}, {"measurement": "IC50", "setting": "[11]; read-out: Growth inhibitory activity (IC50) MCF-7, mean ± S.D.", "value": "9.5 ± 1.9", "unit": "µM"}, {"measurement": "IC50", "setting": "[12]; mean ± S.D.", "value": "5.5 ± 1.2", "unit": "µM"}, {"measurement": "IC50", "setting": "[13]", "value": "7.5 ± 3", "unit": "µM"}, {"measurement": "IC50", "setting": "[14]", "value": "16.3 ± 6.8", "unit": "µM"}, {"measurement": "Colonies (mean number ± S.D.)", "setting": "[5]; 2.5 µM", "value": "5.3 ± 1.6"}, {"measurement": "Colonies (mean number ± S.D.)", "setting": "[5]; 15 µM, N.D. = clonal growth not detected", "value": "0.1 ± 0.3"}, {"measurement": "IC50", "setting": "[15]; mean ± S.D.", "value": "2.2 ± 0.7", "unit": "µM"}, {"measurement": "IC50", "setting": "[16]", "value": "14.3 ± 5.9", "unit": "µM"}, {"measurement": "IC50", "setting": "[17]", "value": "4.5 ± 1.9", "unit": "µM"}, {"measurement": "IC50", "setting": "[18]; 48 hr treatment, mean ± S.D.", "value": "6.8 ± 2.3", "unit": "µM"}]}, {"smiles": "C=C1C(=O)O[C@H]2[C@H]1CC/C(C)=C/CC[C@@]1(C)O[C@@H]21", "note": "[PTL, Parthenolide]", "values": [{"measurement": "chromatographic logD", "setting": "[19]", "value": 1.79}, {"measurement": "concentration in serum", "setting": "[20]", "value": "approximately 200 nM"}, {"measurement": "IC50", "setting": "[6]; Mus musculus", "value": "4.7 ± 1.6", "unit": "µM"}, {"measurement": "toxicity to primitive CD34+CD38− BM cells", "setting": "[2]; 25 µM, 12 h", "value": "no significant toxicity"}, {"measurement": "toxicity to total BM", "setting": "[21]; 5 µM for 18 hrs", "value": "non-toxic"}, {"measurement": "overall BM toxicity", "setting": "[21]; 7.5 µM for 18 hrs", "value": "some overall BM toxicity"}, {"measurement": "IC50", "setting": "[8]; Mus musculus", "value": "5.8 ± 2.3", "unit": "µM"}, {"measurement": "induction of intracellular ROS (MFI normalized to untreated control)", "setting": "[9]; 100 µM", "value": 1.6, "unit": "fold"}, {"measurement": "viability at 25 µM", "setting": "[3]; read-out: cell viability of CD34+CD38− TEX cells", "value": "1 to 10", "unit": "%"}, {"measurement": "plasma half-life t1/2", "setting": "[22]", "value": 1.6, "unit": "h"}, {"measurement": "IC50", "setting": "[10]; Mus musculus", "value": "1.1 ± 0.2", "unit": "µM"}, {"measurement": "reduction in total BM viability", "setting": "[4]; 25 µM, 12 h", "value": 48, "unit": "%"}, {"measurement": "IC50", "setting": "[11]; Homo sapiens, MCF7, read-out: Growth inhibitory activity (IC50) MCF-7", "value": "9.7 ± 2.8", "unit": "µM"}, {"measurement": "IC50", "setting": "[12]; Homo sapiens, CCRF-CEM", "value": "4.7 ± 1.6", "unit": "µM"}, {"measurement": "Colonies (mean number ± S.D.)", "setting": "[5]; 2.5 µM", "value": "2.6 ± 2.7"}, {"measurement": "IC50", "setting": "[15]; Mus musculus", "value": "3.4 ± 1.1", "unit": "µM"}, {"measurement": "IC50", "setting": "[18]; Homo sapiens, 48 h", "value": "2.8 ± 0.2", "unit": "µM"}, {"measurement": "toxicity to CD34+CD38− BM cells", "setting": "[23]", "value": "non-toxic"}]}, {"smiles": "Nc1ccn([C@@H]2O[C@H](CO)[C@@H](O)C2(F)F)c(=O)n1", "note": "[gemcitabine]", "values": [{"measurement": "IC50", "setting": "[1]", "value": "> 500", "unit": "µM"}]}, {"smiles": "OO", "note": "[hydrogen peroxide]", "values": [{"measurement": "induction of intracellular ROS (MFI normalized to untreated control)", "setting": "[9]; 100 µM", "value": 3.1, "unit": "fold"}]}]}
